According to PubChem BioAssay:
The source made the active and inactive calls.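 The calls were made as follows, unless noted: active = viability at or below 30% in both replicate assays; inconclusive = viability at or below 30% in just one of the two assays; inactive = the rest.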

Legend:
[1] = Her2 expression decrease, cell viability multiplex – SKBR3 breast tumor cells, AlphaScreen, ATP viability, primary screen (AID 461;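 active = Her2 level under about 52% in both replicate screens, with viability over 70% of control, limit read from the data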;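 as to Her2 level: lower value means less Her2 protein in the cells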;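 as to viability: percent of carrier control wells set as 100% viability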); settings: SKBR3 Her2 protein level, 18-24 h, measured here: SKBR3 viability, ATP luminescence, at 10 µM
[2] = molecular target: Receptor tyrosine-protein kinase erbB-2 (Homo sapiens) (UniProt P04626); test: as above; settings: 18-24 h, at 10 µM, stronger effect = lower value
[3] = reduced viability of SK-BR-3 breast cancer cells – cell-based, 24 h, human, pilot screen (AID 572;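 active = viability at or below 10% of carrier control in both of two separate runs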;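 also: compound exposure lasted between 18 and 24 h rather than exactly 24 h; 100% = carrier-treated control wells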); settings: SK-BR-3 viability, CellTiter-Glo luminescence, at 10 µM, stronger effect = lower value
[4] = HUVEC growth inhibition – cell-based, human, primary screen (AID 575); settings: HUVEC proliferation, CellTiter-Glo luminescence, 72 h; at 10 µM; stronger effect = lower value;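 also: 100% = median of untreated cell wells with 0.1% DMSO on each plate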
In short: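 Test system: HUVEC primary cells. Quantity: 1250 endothelial cells in each well. Dosing: single-point 10 µM, DMSO 0.1% final. Incubation: 72 h treatment at 37 °C. Measured by: CTG luminescence. Control set: DMSO cell controls and MePR drug controls. Plate: collagen-coated 384-well format.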

[5] = H69AR cell proliferation blockers – human, duplicate replicates, primary screen (AID 580;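 active = viability at or under a set limit in both replicates, limit being median viability minus 3 SD, cut at about 48% in these data, passing the limit was not always enough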;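 also: 100% = mean luminescence of untreated wells and 0% = no signal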); settings: H69AR lung tumor cells viability, ATP luminescence, 72 h; at 10 µM; stronger effect = lower value
[6] = MRP1 drug-resistance reversers in H69AR cells – cell-based, doxorubicin co-treatment, pilot screen (AID 601;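 active = viability loss from added drug above about 55%, and viability with drug at most 40%, in both replicates, limit read from the data, passing the limit was not always enough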); settings: CellTiter-Glo, 72 h, at 10 µM; for differential viability (reversal): stronger effect = higher value
[7] = yeast transport mutant growth inhibition pilot in 384-well plates, post-Golgi transport modulator project (AID 636; in the data active = inhibition above about 31%); settings: absorbance 615 nm, about 18 h, stronger effect = higher value
[8] = growth suppression of yeast trafficking mutant, preliminary HTS, modulators of trafficking downstream of Golgi apparatus project, 1536-format plate, OD 615 nm (AID 637; in the data active = inhibition above about 30%); settings: yeast transport mutant growth, absorbance 615 nm, 18 h; stronger effect = higher value
[9] = H69AR cells + 2 uM doxorubicin, measured here: viability with 2 uM doxorubicin, stronger effect = lower value
[10] = H69AR cells, compound alone cytotoxicity

Receptor tyrosine-protein kinase erbB-2 (Homo sapiens), sequence (P04626 whole entry, looked up): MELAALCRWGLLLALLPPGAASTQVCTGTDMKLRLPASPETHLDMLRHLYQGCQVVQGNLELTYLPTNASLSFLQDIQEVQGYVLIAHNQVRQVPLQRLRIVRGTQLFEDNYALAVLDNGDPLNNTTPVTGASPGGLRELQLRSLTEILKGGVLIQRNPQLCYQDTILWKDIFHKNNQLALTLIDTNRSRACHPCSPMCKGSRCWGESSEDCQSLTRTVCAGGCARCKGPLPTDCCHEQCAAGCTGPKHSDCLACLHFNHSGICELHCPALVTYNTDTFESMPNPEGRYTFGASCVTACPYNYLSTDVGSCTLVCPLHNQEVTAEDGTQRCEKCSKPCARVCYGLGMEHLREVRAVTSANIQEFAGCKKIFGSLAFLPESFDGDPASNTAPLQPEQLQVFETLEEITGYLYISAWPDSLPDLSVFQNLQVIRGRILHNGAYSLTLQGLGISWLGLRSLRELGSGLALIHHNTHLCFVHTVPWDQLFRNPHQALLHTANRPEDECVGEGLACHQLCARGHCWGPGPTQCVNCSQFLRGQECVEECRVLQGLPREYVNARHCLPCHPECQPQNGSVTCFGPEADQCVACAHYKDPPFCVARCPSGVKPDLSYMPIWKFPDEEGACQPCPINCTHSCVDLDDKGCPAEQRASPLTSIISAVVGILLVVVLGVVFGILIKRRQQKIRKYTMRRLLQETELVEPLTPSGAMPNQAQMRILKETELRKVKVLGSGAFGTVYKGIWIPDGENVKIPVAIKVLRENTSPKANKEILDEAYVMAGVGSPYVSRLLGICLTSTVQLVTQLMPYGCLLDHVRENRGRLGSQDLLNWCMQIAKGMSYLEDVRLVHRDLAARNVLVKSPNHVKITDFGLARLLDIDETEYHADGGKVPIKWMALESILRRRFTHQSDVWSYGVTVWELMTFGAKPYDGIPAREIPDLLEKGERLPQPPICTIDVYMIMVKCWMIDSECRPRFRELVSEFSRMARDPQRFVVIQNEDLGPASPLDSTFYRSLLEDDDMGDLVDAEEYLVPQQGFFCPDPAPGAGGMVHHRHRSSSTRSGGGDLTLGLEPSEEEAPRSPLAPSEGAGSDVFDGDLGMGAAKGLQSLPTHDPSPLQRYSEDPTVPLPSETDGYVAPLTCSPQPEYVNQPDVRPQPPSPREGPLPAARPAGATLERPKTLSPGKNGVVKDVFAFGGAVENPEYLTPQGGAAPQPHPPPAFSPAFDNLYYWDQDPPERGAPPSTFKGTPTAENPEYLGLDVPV

| Structure (SMILES) | viability [1] | Her2 level [2] | viability [3] | viability [4] | viability [5] | differential viability (reversal) ([6]; H69AR cells + 2 uM doxorubicin) | viability [6, 9] | viability [6, 10] | inhibition [7] | inhibition [8] |
| --- | --- | --- | --- | --- | --- | --- | --- | --- | --- | --- |
| O=C(COC(=O)c1ccco1)NCc1cccs1 | 112% | 97.5% (inactive) | 112% (inactive) | 98.9% (inactive) | 106% (inactive) | 10.7% (inactive) | 95.3% | 106% | -7.76% (inactive) | 0% (inactive) |
| O=c1c2[nH]c3cccc(Cl)c3c2ncn1CCN1CCCCC1 | 103% | 83.5% (inactive) | 103% (inactive) | 101% (inactive) | 92.6% (inactive) | 4.01% (inactive) | 88.6% | 92.6% | -4.13% (inactive) | 0.49% (inactive) |
| Cc1nc2c(c(=O)n1CC1CCCO1)c1nc3ccccc3nc1n2CC(C)C (stereo not given) | 96.5% | 89.5% (inactive) | 96.5% (inactive) | 104% (inactive) | 84.2% (inactive) | -9.93% (inactive) | 94.1% | 84.2% | 2.63% (inactive) | 0.81% (inactive) |
| O=c1[nH]c2cc3c(cc2cc1C(c1nnnn1Cc1ccccc1)N1CCCc2ccccc21)OCO3 (stereo not given) | 98.5% | 95.5% (inactive) | 98.5% (inactive) | 79.3% (inactive) | 61.6% (inactive) | -0.235% (inactive) | 61.8% | 61.6% | -3.73% (inactive) | 4.43% (inactive) |
| COc1cccc(-n2c(CNc3ccc(F)cc3)nnc2SCC(N)=O)c1 | 115% | 82.5% (inactive) | 115% (inactive) | 101% (inactive) | 90.4% (inactive) | 8.77% (inactive) | 81.6% | 90.4% | -4.67% (inactive) | 0.97% (inactive) |
| Cc1ccc(CCNC(=O)C2CCN(S(=O)(=O)c3cccc4nsnc34)CC2)cc1 | 93.5% | 108% (inactive) | 93.5% (inactive) | 107% (inactive) | 95.6% (inactive) | -3.61% (inactive) | 99.2% | 95.6% | 2.13% (inactive) | 0.33% (inactive) |
| COc1ccccc1-c1nc(SCc2ccccn2)n[nH]1 | 104% | 78.5% (inactive) | 104% (inactive) | 98.3% (inactive) | 97.2% (inactive) | 5.32% (inactive) | 91.9% | 97.2% | -1.89% (inactive) | -2.06% (inactive) |
| CC1Cc2ccccc2N1C(=O)c1cnsn1 (stereo not given) | 136% | 103% (inactive) | 136% (inactive) | 86.3% (inactive) | 97.8% (inactive) | 10.4% (inactive) | 87.4% | 97.8% | -6.71% (inactive) | -10.8% (inactive) |
| COC(=O)CSc1nc2sc3c(c2c(=O)n1C1CCCCC1)CCN(C)C3 | 102% | 75.5% (inactive) | 102% (inactive) | 84.7% (inactive) | 95% (inactive) | 2.91% (inactive) | 92.1% | 95% | -5.66% (inactive) | 1.83% (inactive) |
| O=C(Nc1ccc(S(=O)(=O)N2CCc3ccccc32)cc1)c1ccc2c(c1)OCO2 | 77% | 75.5% (inactive) | 77% (inactive) | 76.7% (inactive) | 103% (inactive) | 2.24% (inactive) | 100% | 103% | 3.51% (inactive) | -8.73% (inactive) |
| CN(C)c1ccc(C(=O)OCC(=O)NC2CCCCC2)cc1 | 106% | 97% (inactive) | 106% (inactive) | 98.1% (inactive) | 91.5% (inactive) | 8.63% (inactive) | 82.9% | 91.5% | -5.6% (inactive) | 5.81% (inactive) |
| CCOC(=O)COc1ccc(S(=O)(=O)N2CCc3ccccc3C2)cc1 | 111% | 102% (inactive) | 111% (inactive) | 9.96% (active) | 96.7% (inactive) | 13.7% (inactive) | 83% | 96.7% | -1.97% (inactive) | 0.65% (inactive) |
| CC(C)(C)OC(=O)N1CCOCCOCCN(C(=O)OC(C)(C)C)CCOCCOCC1 | 97.5% | 112% (inactive) | 97.5% (inactive) | 83% (inactive) | 93.4% (inactive) | -2.94% (inactive) | 96.4% | 93.4% | -3.16% (inactive) | 5.74% (inactive) |
| Cc1cccc2cc(CN(Cc3nnnn3C3CCCC3)C3CCCCC3)c(=O)[nH]c12 | 84.5% | 109% (inactive) | 84.5% (inactive) | 72.7% (inactive) | 79.4% (inactive) | 0.525% (inactive) | 78.9% | 79.4% | -1.71% (inactive) | -10.2% (inactive) |
| CCOC(=O)c1[nH]c(C)c(C(=O)Nc2cc(OC)ccc2OC)c1C | 81% | 65% (inactive) | 81% (inactive) | 47.4% (inactive) | 25.5% (active) | -45.8% (inactive) | 71.3% | 25.5% | -2.24% (inactive) | -4.92% (inactive) |
| CCCC(=O)Nc1ccccc1NC(=O)CN(C)S(=O)(=O)c1ccc(C)cc1 | 97% | 114% (inactive) | 97% (inactive) | 103% (inactive) | 98.9% (inactive) | 9.23% (inactive) | 89.6% | 98.9% | -4.8% (inactive) | -4.84% (inactive) |

| Structure (SMILES) | viability [1] | Her2 level [2] | viability [3] | viability [4] | viability [5] | differential viability (reversal) ([6]; H69AR cells + 2 uM doxorubicin) | viability [6, 9] | viability [6, 10] | inhibition [7] | inhibition [8] |
| --- | --- | --- | --- | --- | --- | --- | --- | --- | --- | --- |
| CCn1c(=O)cc(SCC(=O)Nc2ccc3c(c2)OCO3)c2ccccc21 | 97% | 88% (inactive) | 97% (inactive) | 64.1% (inactive) | 87.9% (inactive) | 3.51% (inactive) | 84.4% | 87.9% | -2.5% (inactive) | -10.5% (inactive) |
| CN(C)c1cccc(NC(=O)CCc2ccccc2)c1 | 86% | 90% (inactive) | 86% (inactive) | 89.9% (inactive) | 94.5% (inactive) | -7.99% (inactive) | 102% | 94.5% | -5.89% (inactive) | 2.38% (inactive) |
| O=C(Nc1nccs1)c1ccc(Cl)c(S(=O)(=O)N2CCCCC2)c1 | 89% | 65% (inactive) | 89% (inactive) | 84.3% (inactive) | 87.2% (inactive) | -9.49% (inactive) | 96.7% | 87.2% | -5.81% (inactive) | 3.83% (inactive) |
| O=C(CNS(=O)(=O)c1ccccc1)NCc1ccccn1 | 84% | 76.5% (inactive) | 84% (inactive) | 96.2% (inactive) | 102% (inactive) | 8.75% (inactive) | 93.2% | 102% | -2.27% (inactive) | 1.45% (inactive) |
| Cc1ccc(CNC(=O)CCCn2c(=O)c3ccccc3n(CC(=O)NCc3ccco3)c2=O)cc1 | 90.5% | 144% (inactive) | 90.5% (inactive) | 104% (inactive) | 89.6% (inactive) | -1.43% (inactive) | 91% | 89.6% | 2.76% (inactive) | 12.6% (inactive) |
| Cc1[nH]n(C(N)=S)c(=O)c1C(c1ccccc1)C(C#N)C#N (stereo not given) | 96.5% | 152% (inactive) | 96.5% (inactive) | 70.8% (inactive) | 91.6% (inactive) | -0.72% (inactive) | 92.4% | 91.6% | 3.46% (inactive) | 20.2% (inactive) |
| CCC(=O)N/C(N)=N/c1nc(C)c2cc(OC)ccc2n1 | 131% | 67.5% (inactive) | 131% (inactive) | 59.5% (inactive) | 80.7% (inactive) | -8.64% (inactive) | 89.3% | 80.7% | -0.13% (inactive) | -5.74% (inactive) |
| Brc1ccc2[nH]ncc2c1 | 101% | 78% (inactive) | 101% (inactive) | 110% (inactive) | 91.6% (inactive) | 0.11% (inactive) | 91.5% | 91.6% | -2.5% (inactive) | 1.43% (inactive) |
| CCOc1ccccc1C1CC(=O)Nc2cc3c(cc21)OCO3 (stereo not given) | 110% | 83.5% (inactive) | 110% (inactive) | 31% (inactive) | 23.7% (active) | -37.2% (inactive) | 60.9% | 23.7% | -4.61% (inactive) | 8.17% (inactive) |
| CCC(C)NC(=O)CCNS(=O)(=O)c1ccc(Br)cc1 (stereo not given) | 95.5% | 73% (inactive) | 95.5% (inactive) | 99.2% (inactive) | 98.5% (inactive) | 2.66% (inactive) | 95.8% | 98.5% | -4.74% (inactive) | -1.67% (inactive) |
| CCN(CC)C(=O)C1=C(C)NC(=O)NC1c1c(F)cccc1Cl (stereo not given) | 108% | 108% (inactive) | 108% (inactive) | 96.8% (inactive) | 101% (inactive) | 13.7% (inactive) | 87.2% | 101% | -3.82% (inactive) | 4.92% (inactive) |
| O=C(C1CCCO1)N1CCN(C(c2ccccc2)c2ccccc2)CC1 (stereo not given) | 98.5% | 94% (inactive) | 98.5% (inactive) | 89.1% (inactive) | 96% (inactive) | 6.47% (inactive) | 89.5% | 96% | -0.91% (inactive) | 2.62% (inactive) |
| CC(C)(C)NC(=O)C(c1ccco1)N(C(=O)Cn1nnc(-c2ccc(F)cc2)n1)c1ccccc1 (stereo not given) | 89.5% | 80% (inactive) | 89.5% (inactive) | 101% (inactive) | 102% (inactive) | 3.25% (inactive) | 98.4% | 102% | -0.92% (inactive) | 0% (inactive) |
| CC(=O)c1c(OCC(=O)O)ccc2c(C)cc(=O)oc12 | 136% | 104% (inactive) | 136% (inactive) | 101% (inactive) | 91.8% (inactive) | 3.1% (inactive) | 88.7% | 91.8% | -5.66% (inactive) | 6.07% (inactive) |
| CCOC(=O)Cc1csc(NC(=O)CSc2nnc(C(C)C)n2CC)n1 | 126% | 86% (inactive) | 126% (inactive) | 88% (inactive) | 89.8% (inactive) | 1.63% (inactive) | 88.2% | 89.8% | -6.13% (inactive) | 1.59% (inactive) |
| CCC12CN3CC(CC)(CN(C1)C3c1ccc(OC(C)C)cc1)C2=O (stereo not given) | 94% | 92% (inactive) | 94% (inactive) | 110% (inactive) | 105% (inactive) | 10.7% (inactive) | 94.6% | 105% | -3.78% (inactive) | -0.95% (inactive) |
